Measured values: ChEMBL document CHEMBL1124173, “Enantiomers of 7-(2,3-epoxypropoxy)actinomycin D as dual-action DNA-acting antitumor agents” (J Med Chem, 1988)
Numbered stars: 1 amine (or outer) side, 2 acyl side, 3 side chain; on linkers, the order of the positions; unused ones are H or OH. Bridge positions count the residues as written; N and C are the ends. Square brackets hold non-standard residues; d marks the D form. Peptide text beside a SMILES is read from it. I, II: the chains in the order shown. Actinocin(1to9) = Cc1c2oc3c(C)ccc(C(=O)[*:2])c3nc-2c(C(=O)[*:1])c(N)c1=O; NMeV = CN[C@H](C(=O)O)C(C)C; Sar = CNCC(=O)O

Tests used:
[1] = Molar ratio of DNA to total amount of compound that is bound both intercalatively and covalently to calf thymus DNA helix; type: functional
Procedure, shortened: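 [3H]Drug and purified calf thymus DNA dialyzed at 37 °C in Tris HCl pH 7.4 (20 mM per footnote; 25 mM in methods). Equilibrated complex precipitated twice with ethanol to remove unbound drug. Molar DNA/drug ratio based on total bound drug, intercalative plus covalent.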

[2] = Ratio of DNA to compound bound entirely by covalent bonding to DNA base.; type: functional
Procedure, shortened: (§1)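 [3H]Drug and purified calf thymus DNA dialyzed at 37 °C in Tris HCl buffer; complex twice ethanol-precipitated to remove unbound drug. Molar DNA/drug ratio calculated from drug bound only covalently to DNA bases.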

L1210 [3] = assay: Inhibition of synthesis of [5-3H]-uridine into RNA in L1210 cells.; type: functional, cell-based, Mus musculus
Procedure, shortened: (§2)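 Actively growing L1210 cells in vitro. Incorporation of [5-3H]uridine into RNA, or [methyl-14C]thymidine into DNA, compared with untreated cells. IC50 is micromolar drug concentration giving 50% reduction in incorporation rate.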

L1210 [4] = assay: Inhibition of synthesis of [methyl-14C] thymidine into DNA, in L1210 cells.; type: functional, cell-based, Mus musculus; settings: Mus musculus, L1210; procedure, shortened: as §2
B16 = assay: In vitro 50% Growth inhibition of sensitive B16 cells.; type: functional, Mus musculus; settings: Mus musculus, B16; read-out: ID50 (the source's name)
Procedure, shortened: (§3)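 Actively growing tumor cells in vitro (actinomycin-resistant P388/ADR leukemia; sensitive B16 melanoma); ID50 is concentration (nM) needed for 50% growth inhibition.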

L1210 [5] = assay: 50% Inhibition of growth of L1210 cells in culture.; type: functional, Mus musculus; settings: Mus musculus, L1210; read-out: ID50 (the source's name)
Procedure, shortened: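 L1210 leukemia cells growing actively in culture; ID50 is drug concentration (nM) giving 50% inhibition of growth relative to untreated L1210 cells.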

L1210 [6] = assay: Optimal dose per injection, administered ip on days 1, 5, and 9, ip inoculation with 10E5 L1210 cells per CDF1 mouse on day 0.; type: functional
Procedure, shortened: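 CDF1 mice inoculated ip with 10^5 L1210 cells on day 0; drugs given ip on days 1, 5 and 9. Optimal dose in mg/kg per injection. %ILS is increase in median life span of treated dying mice over untreated tumor-bearing mice; survivors counted beyond 60 days, 9 per group.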

Mus musculus [7] = organism: Mus musculus; assay: Antitumor activity measured as % increase in life span, against C26 colon carcinoma.; type: functional
Procedure, shortened: (§4)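 C26 primary colon carcinoma cells (trypan blue excluding, 2.5 × 10^5 cells/mouse) implanted in CDF1 mice on day 0. Drug given ip on days 1, 5 and 9 in 0.1 mL 5% v/v Me2SO-saline at optimal dose. Read-out is median survival time; %ILS is drug-treated over control, excluding survivors. Sixty-day survivors are counted.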

Mus musculus [8] = organism: Mus musculus; assay: percent increase in median life time (%ILS) measured in mice bearing leukemia L!210; type: functional
Procedure, shortened: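 CDF1 mice inoculated ip with 10^5 L1210 cells on day 0. Drug given ip on days 1, 5 and 9 at the optimal dose in mg/kg per injection. %ILS is the increase in median life span of treated dying animals versus untreated tumor-bearing mice. Over-60-day survivors are counted; 9 mice per group.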

Mus musculus [9] = assay: Antitumor activity measured as % increase in life span, for ip administration of compound and ip inoculation of B16 melanoma.; type: functional
Procedure, shortened: (§5)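 B16 brei (tumor weight/Hank's balanced salt solution 1:5, 0.2 mL) implanted sc or ip into groups of nine BDF1 mice on day 0. Drug given iv on day 1 (sc tumor) or ip on days 1, 5 and 9 (ip tumor), in 0.1 mL 5% v/v Me2SO-saline. Read-out is median survival time and %ILS versus untreated controls, excluding sixty-day survivors.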

Mus musculus [10] = organism: Mus musculus; assay: Antitumor activity measured as optimal dose, against C26 colon carcinoma.; type: functional
Procedure, shortened: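 Primary colon C26 carcinoma cells (trypan blue excluding, 2.5 × 10^5 cells/mouse) implanted in CDF1 mice on day 0. Drug given ip on days 1, 5 and 9 in 0.1 mL 5% v/v Me2SO-saline. Optimal dose in […]; %ILS and 60-day survivors scored.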

Mus musculus [11] = assay: Antitumor activity measured as median survival time, for ip administration and ip inoculation of B16 melanoma.; type: functional; procedure, shortened: as §5
Mus musculus [12] = organism: Mus musculus; assay: Antitumor activity measured as median survival time, against C26 colon carcinoma.; type: functional; procedure, shortened: as §4
P388/ADR [13] = assay: Antitumor activity measured as Median survival time in days against P388/ADR, in ip implanted CDF1 mice, treated ip, qd 1-9; type: functional, Mus musculus
Procedure, shortened: (§6)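 P388/ADR leukemia, a P388/S subline made resistant to intercalators, implanted ip in CDF1 mice. Drug given ip daily on days 1-9 at optimal dose. Read-out is median survival time of tumor-bearing mice and %ILS of treated dying animals versus controls. Survivors beyond 60 days are counted; 10 mice per group.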

P388/ADR [14] = assay: Antitumor activity against P388/ADR, in ip implanted CDF1 mice, treated ip, qd 1-9 measured as optimal dose; type: functional, Mus musculus
Procedure, shortened: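 P388/ADR leukemia implanted ip in CDF1 mice; drugs given ip once daily on days 1-9. Optimal dose recorded alongside median survival time and % increase in median life span of treated dying mice versus controls; survivors counted as >60-day survivors per group of 10.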

P388/ADR [15] = assay: In vitro 50% Growth inhibition of actinomycin resistant P388/ADR cells; type: functional, Mus musculus; settings: Mus musculus, P388/ADR; read-out: ID50 (the source's name); procedure, shortened: as §3
P388/ADR [16] = assay: Antitumor activity measured as %ILS against P388/ADR, in ip implanted CDF1 mice, treated ip, qd 1-9; type: functional, Mus musculus; procedure, shortened: as §6
Mus musculus [17] = organism: Mus musculus; assay: Antitumor activity measured as optimal dose, for B16 melanoma.
Mus musculus [18] = assay: Antitumor activity measured as median survival time, for iv administration and sc inoculation of B16 melanoma.
Mus musculus [19] = assay: Antitumor activity measured as % increase in life span, for iv administration of compound and sc inoculation of B16 melanoma.
P388/ADR [20] = assay: Antitumor activity measured as Median survival time in days against P388/ADR, in ip implanted CDF1 mice, qd 1-9; type: functional, Mus musculus; procedure, shortened: as §6
P388/ADR [21] = assay: Antitumor activity measured as %ILS against P388/ADR, in ip implanted CDF1 mice, qd 1-9; type: functional, Mus musculus; procedure, shortened: as §6
Mus musculus [22] = assay: Antitumor activity measured as median survival time, for iv administration and sc inoculation of B16 melanoma.; remark: listed apart in the source
Mus musculus [23] = assay: Antitumor activity measured as % increase in life span, for iv administration of compound and sc inoculation of B16 melanoma.; remark: listed apart in the source
Bos taurus = organism: Bos taurus; assay: Thermal denaturation of calf thymus DNA measured as ΔTm; settings: cattle, in vitro
[24] = ratio of DNA to compound bound entirely by covalent bonding to DNA base.; type: functional; procedure, shortened: as §1

SMILES	Ratio [1]	IC50 (L1210 [4])	IC50 (B16)	IC50 (L1210 [5])	Dose (L1210 [6])	ILS (Mus musculus [8])	ILS (Mus musculus [9])	Dose (Mus musculus [10])	MST (Mus musculus [11])	MST (Mus musculus [12])	MST (P388/ADR [13])	Dose (P388/ADR [14])	IC50 (P388/ADR [15])	ILS (P388/ADR [16])	Dose (Mus musculus [17])	ILS (Mus musculus [19])	ILS (Mus musculus [7])	MST (Mus musculus [22])	also measured
Cc1c2oc3c(C)c(OCC4CO4)cc(C(=O)N[C@@H]4C(=O)N[C@@H](C(C)C)C(=O)N5CCC[C@H]5C(=O)N(C)CC(=O)N(C)[C@@H](C(C)C)C(=O)O[C@H]4C)c3nc-2c(C(=O)N[C@@H]2C(=O)N[C@@H](C(C)C)C(=O)N3CCC[C@H]3C(=O)N(C)CC(=O)N(C)[C@@H](C(C)C)C(=O)O[C@H]2C)c(N)c1=O (stereo in doubt; 3b)	32																		Ratio [2]: 480
Cc1c2oc3c(C)c(OCC4CO4)cc(C(=O)N[C@@H]4C(=O)N[C@H](C(C)C)C(=O)N5CCC[C@H]5C(=O)N(C)CC(=O)N(C)[C@@H](C(C)C)C(=O)O[C@@H]4C)c3nc-2c(C(=O)N[C@@H]2C(=O)N[C@H](C(C)C)C(=O)N3CCC[C@H]3C(=O)N(C)CC(=O)N(C)[C@@H](C(C)C)C(=O)O[C@@H]2C)c(N)c1=O (stereo in doubt; 3b) [listing 1 of 2 here]		80 nM																	IC50 (L1210 [3]; l1210): 24 nM
Cc1c2oc3c(C)c(OC[C@H]4CO4)cc(C(=O)N[C@@H]4C(=O)N[C@H](C(C)C)C(=O)N5CCC[C@H]5C(=O)N(C)CC(=O)N(C)[C@@H](C(C)C)C(=O)O[C@@H]4C)c3nc-2c(C(=O)N[C@@H]2C(=O)N[C@H](C(C)C)C(=O)N3CCC[C@H]3C(=O)N(C)CC(=O)N(C)[C@@H](C(C)C)C(=O)O[C@@H]2C)c(N)c1=O			2 nM	23.1 nM	0.05 mg/kg	199%	105%	0.6 mg/kg	39 days	41.5 days	45 days	0.3 mg/kg	40 nM	400%	1 mg/kg	70%			%ILS (Mus musculus [7]): 89%; MST (Mus musculus [18]): 56 days
Cc1c2oc3c(C)c(OCC4CO4)cc(C(=O)N[C@@H]4C(=O)N[C@H](C(C)C)C(=O)N5CCC[C@H]5C(=O)N(C)CC(=O)N(C)[C@@H](C(C)C)C(=O)O[C@@H]4C)c3nc-2c(C(=O)N[C@@H]2C(=O)N[C@H](C(C)C)C(=O)N3CCC[C@H]3C(=O)N(C)CC(=O)N(C)[C@@H](C(C)C)C(=O)O[C@@H]2C)c(N)c1=O (stereo in doubt; 3b) [listing 2 of 2 here]			2.5 nM	28.7 nM	0.05 mg/kg	186%	105%	0.6 mg/kg	39 days	36 days		0.65 mg/kg	80 nM		1 mg/kg		64%	54 days	MST (P388/ADR [20]): 40 days; ILS (P388/ADR [21]): 344%; ILS (Mus musculus [23]): 64%
Cc1c2oc3c(C)ccc(C(=O)N[C@@H]4C(=O)N[C@H](C(C)C)C(=O)N5CCC[C@H]5C(=O)N(C)CC(=O)N(C)[C@@H](C(C)C)C(=O)O[C@@H]4C)c3nc-2c(C(=O)N[C@@H]2C(=O)N[C@H](C(C)C)C(=O)N3CCC[C@H]3C(=O)N(C)CC(=O)N(C)[C@@H](C(C)C)C(=O)O[C@@H]2C)c(N)c1=O [DACTINOMYCIN] (I: T[dV]P[Sar][NMeV] / II: T[dV]P[Sar][NMeV]; ester I:1-I:C, II:1-II:C; linker I:N-II:N via Actinocin(1to9))	26	380 nM	3 nM	60.1 nM	0.025 mg/kg	55%	52%	0.3 mg/kg	29 days	33.5 days	12 days	0.075 mg/kg	2500 nM	33%	0.9 mg/kg	36%	52%	45 days	IC50 (L1210 [3]; Mus musculus, L1210): 19 nM; ΔTm (Bos taurus): 7.1
Cc1c2oc3c(C)c(OC[C@H]4CO4)cc(C(=O)N[C@@H]4C(=O)N[C@@H](C(C)C)C(=O)N5CCC[C@H]5C(=O)N(C)CC(=O)N(C)[C@@H](C(C)C)C(=O)O[C@H]4C)c3nc-2c(C(=O)N[C@@H]2C(=O)N[C@@H](C(C)C)C(=O)N3CCC[C@H]3C(=O)N(C)CC(=O)N(C)[C@@H](C(C)C)C(=O)O[C@H]2C)c(N)c1=O	30																		Ratio [24]: 500
